The list is not random: actives were taken first. Their share in the collection is about 1.4%.
Lipid droplet – inhibitors of hepatocyte lipid droplet formation, primary screen, imaging, high-throughput imaging, BODIPY stain; AML12 mouse hepatocytes, oleate lipid droplets; inhibition, % at 6.5 µM; 240,000 tested, 0.4% active; AID 1656, 2009;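 active = lipid droplet intensity inhibited by at least 50%, with more than 500 cells counted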
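Assay system: AML12 mouse liver cells | Compound: 6.5 µM single-point dosing | Schedule: Overnight exposure | Technique: Fluorescence imaging, 20x objective, two fields per well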
HTR5A ag – HTR5A agonists in luminescence cell assay, primary screen, counter-screen for OPRM1-OPRD1 heterodimer agonist project, full-deck HTS | cell-based | activation, % at 9.3 µM | 340,000 tested, 0.61% active | 5-hydroxytryptamine receptor 5A (Homo sapiens), P47898; in the data active = activation mostly above about 9.5%, no sharp cut-off; inactive = mostly below about 7.6%
MOR-DOR inv ag – inverse agonists of MOR-DOR heterodimerization, primary screen, cell-based, luminescence. AID 504357, 2011. cell-based MOR-DOR heterodimer luminescence, inverse agonism. inhibition, % at 9.3 µM. Mu-type opioid receptor (Homo sapiens) + Delta-type opioid receptor (Homo sapiens), …. 340,000 tested, 0.21% active; in the data active = inhibition above about 22%, passing the limit was not always enough
Target sequence (P35372 whole entry, looked up): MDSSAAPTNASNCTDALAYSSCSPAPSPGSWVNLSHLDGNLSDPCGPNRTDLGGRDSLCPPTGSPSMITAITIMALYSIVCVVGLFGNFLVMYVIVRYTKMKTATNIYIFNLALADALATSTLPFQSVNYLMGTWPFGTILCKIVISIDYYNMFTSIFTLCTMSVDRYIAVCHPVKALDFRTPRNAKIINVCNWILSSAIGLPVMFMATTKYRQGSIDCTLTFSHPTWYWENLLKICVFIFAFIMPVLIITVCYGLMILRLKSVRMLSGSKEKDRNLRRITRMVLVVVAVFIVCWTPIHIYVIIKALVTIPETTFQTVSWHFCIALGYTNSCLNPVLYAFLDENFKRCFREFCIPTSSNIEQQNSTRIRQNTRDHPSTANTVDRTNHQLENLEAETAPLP
Target sequence (P41143 whole entry, looked up): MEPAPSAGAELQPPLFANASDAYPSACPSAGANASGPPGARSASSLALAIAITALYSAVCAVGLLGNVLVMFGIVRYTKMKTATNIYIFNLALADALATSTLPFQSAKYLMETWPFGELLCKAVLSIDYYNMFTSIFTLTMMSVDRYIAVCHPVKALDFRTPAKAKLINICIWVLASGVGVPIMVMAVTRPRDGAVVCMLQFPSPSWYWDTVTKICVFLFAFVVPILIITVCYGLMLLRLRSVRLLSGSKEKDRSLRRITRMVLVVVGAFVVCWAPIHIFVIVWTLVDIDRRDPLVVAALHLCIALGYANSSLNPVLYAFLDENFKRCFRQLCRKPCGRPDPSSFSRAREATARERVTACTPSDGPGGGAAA
HTR5A inv ctr – HTR5A inverse agonists in luminescence cell assay, primary screen, counter-screen for OPRM1-OPRD1 heterodimer inverse agonist project, full-deck HTS. AID 504634, 2011. inhibition, % at 9.3 µM. HTR5A cell line, inverse agonism. 340,000 tested, 0.083% active. 5-hydroxytryptamine receptor 5A (Homo sapiens), P47898; in the data active = inhibition mostly above about 23%, no sharp cut-off; inactive = mostly below about 18%
OPRM1-OPRD1 ag – agonists of OPRM1-OPRD1 heterodimerization, primary screen, cell-based, luminescence. Mu-type opioid receptor (Homo sapiens) + Delta-type opioid receptor (Homo sapiens), …. cells. activation, % at 9.3 µM. 340,000 tested, 0.3% active; in the data active = activation above about 18%
Hits are given with their value; - = inactive; . = no result shown.

SMILES | Lipid droplet | HTR5A ag | MOR-DOR inv ag | HTR5A inv ctr | OPRM1-OPRD1 ag
O=C(Oc1cccc(C(=S)N2CCOCC2)c1)c1ccc([N+](=O)[O-])cc1[N+](=O)[O-] | - | 9.4 | - | - | -
COc1ccc2nc(NCCCNC(=O)c3cc(OC)c(OC)c(OC)c3)c(C#N)cc2c1 | . | 14 | - | - | -
CC(=O)OCC(=O)C1CCC2C3CC=C4CC(O)CCC4(C)C3CCC12C (stereo not given) | . | - | - | - | -
Cc1ccc(Nc2nc(N)nc(CCl)n2)c(C)c1 | - | 63 | - | - | 61
COc1cccc(C=NNC(=O)c2ccncc2)c1O | . | 8.5 | - | - | -
CC[n+]1ccc(/C=C/c2ccc(N(C)C)cc2)c2ccccc21 | - | - | - | 34 | -
CCCNS(=O)(=O)c1ccc(OCC(=O)Nc2ccc3c(c2)OCCO3)c(C)c1 | . | 9.6 | - | - | -
N#Cc1ccsc1NC(=O)C1=COCCO1 | . | - | - | - | -
O=C(NC1CC1)c1cccc(NC(=O)c2cn3ccccc3n2)c1 | . | 13 | - | - | -
COC(=O)c1cc(CSc2nnc(NC3CCCCC3)s2)oc1C | - | 11 | - | - | -
COc1cccc(NC(=O)CN(C)C(=O)C23CC4CC(CC(Cl)(C4)C2)C3)c1 | . | - | - | - | -
CCCN(CCC)S(=O)(=O)c1ccc(C(=O)N2CCCc3ccccc32)cc1 | - | - | - | - | -
Cc1[nH]n2c(=O)c3c(nc2c1-c1ccc(Cl)cc1)CCC3 | - | 19.8 | - | - | -
O=C(/C=C/c1ccco1)OCC(=O)c1cccc([N+](=O)[O-])c1 | - | - | 29.2 | - | -
CCCCS(=O)(=O)N1CCCC(C(=O)Oc2ccc(Cl)cc2)C1 (stereo not given) | - | - | - | - | -
Cc1cc(OCC(=O)Nc2nnc(C3CC3)s2)ccc1[N+](=O)[O-] | - | - | - | - | -
CCC(=O)N1CCN(c2ccc(NC(=O)c3cc4ccccc4o3)cc2Cl)CC1 | - | - | - | - | -
CCCOc1ccc(-c2nc(SCc3ccccc3)[nH]c(=O)c2C#N)cc1OC | - | - | - | - | -
CN(C)c1ccc(N=Nc2nc3ccccc3n2C)cc1 | - | - | - | - | -
NC(=O)c1ccccc1NC(=O)CS(=O)(=O)Cc1ccccc1 | . | 9.6 | - | - | -
Cc1ccc(NC(=S)Nc2ccc(Br)cc2)cc1 | . | 13.3 | - | - | -
COC(=O)CCCC1=CC2=CC(=O)C(C)(OC(=O)c3cccs3)C(=O)C2=CN1CCCCO (stereo not given) | - | 12 | - | - | -
Cc1cc(N2CCCC2)ccc1NC(=O)COc1cccc(C(F)(F)F)c1 | - | - | - | - | -
CC1CCCCC12NC(=O)N(CC(=O)N1CCN(C(=O)c3cccs3)CC1)C2=O (stereo not given) | . | - | - | - | -
COc1ccc(N(CC(=O)NCCSc2ccccn2)S(=O)(=O)c2ccc(C)cc2)cc1OC | - | 14 | - | - | -
SMILES | Lipid droplet | HTR5A ag | MOR-DOR inv ag | HTR5A inv ctr | OPRM1-OPRD1 ag
Cn1c(=O)[nH]c(=O)c2c1nc(N1CCNCC1)n2Cc1ccccc1 | - | - | - | - | -
CCCCc1ncc(CN2CCC(CC3CCCCO3)(C(=O)OCC)CC2)[nH]1 (stereo not given) | - | - | - | - | -
CCC1Nc2ncnc(N3CCN(c4ccccc4)CC3)c2N(Cc2ccc(OC)cc2)C1=O (stereo not given) | . | - | 57 | 52 | -
NC(N)=N/N=C/c1cc([N+](=O)[O-])ccc1O | - | - | - | - | -
c1ccc(-c2nnc(-c3ccccc3)nn2)cc1 | - | . | . | . | .
COCCCN(CC(=O)Nc1ccc(F)cc1)S(=O)(=O)c1cccs1 | . | - | - | - | -
O=C(NNS(=O)(=O)c1ccc(F)cc1)c1ccccc1F | - | 12 | - | - | -
O=C(O)CSCC(=O)N1CCN(c2ccnc3cc(Cl)ccc23)CC1 | . | 11 | - | - | -
COc1ccc2c(c1)c(CCNNC(=O)C(C)(C)C)c(C)n2C(=O)c1ccc(Cl)cc1 | . | - | - | - | -
O=C(COc1ccccc1)Nc1c2c(nn1-c1ccccc1)CS(=O)C2 (stereo not given) | - | - | - | - | -
O=C(N/N=C/C1C(c2ccccc2)C1(Cl)Cl)c1cccc(Br)c1 (stereo not given) | . | 11 | - | - | -
COc1ccccc1N1CCN(C(=O)c2cc3c(s2)CCCCC3)CC1 | - | 10 | - | - | -
Cc1c(CC(=O)N2CCN(C(=O)C3COc4ccccc4O3)CC2)c(=O)oc2c(C)c(O)ccc12 (stereo not given) | - | - | 33.8 | - | -
CCOc1ccccc1NC(=O)CCNS(=O)(=O)c1cccc2nonc12 | - | - | - | - | -
Cc1ccc(S(=O)(=O)NCC(=O)N(CC(=O)NCC2CCCO2)Cc2ccccc2Cl)cc1 (stereo not given) | - | - | - | - | -
Cc1cc(=O)oc2cc(OCC(=O)Nc3ccc(N4CCC(C)CC4)cc3)ccc12 | - | 11 | - | - | -
Cc1cc(C)n2nc(C(=O)OCC(=O)Nc3ccc(C)c(S(=O)(=O)N(C)C)c3)nc2n1 | . | - | - | - | -
COc1ccc(S(=O)(=O)N2CCOC23CCN(S(=O)(=O)c2c(C)cc(C)cc2C)CC3)cc1 | . | 10.9 | - | - | -
COc1ccc2[nH]cc(CCNC(=O)c3ccc4ccccc4n3)c2c1 | - | 13.7 | - | - | -
O=C(c1cccnc1)c1cccnc1 | - | - | - | - | -
CCC(C)[C@@H](NC(=O)OC(C)(C)C)c1nnc(S(=O)(=O)Cc2cccc(C)c2)o1 (stereo not given in full) | . | 14 | - | - | -
CCN(CC)CCNC(=O)COc1ccc(Cl)cc1Cl | . | - | - | - | -
Nc1cc(=O)nc(SCC(=O)N(C2CCCCC2)C2CCCCC2)n1-c1ccccc1 | . | 13 | - | - | -
CC(NC(=O)CSc1nc2ccccc2n1C)c1ccccc1 (stereo not given) | - | 14 | - | - | -
COc1ccc(N2CCN(C(=O)C3CCN(C(=O)c4ccc([N+](=O)[O-])cc4)CC3)CC2)cc1 | - | - | - | - | -
CCOC(=O)c1c(C)oc2cc(Cl)c(O)c(CN(C)C)c12 | - | - | - | - | -
Cc1cc(Cl)ccc1OCC(=O)NNC(=O)CCOc1ccccc1 | . | - | - | - | -
COc1ccc(C)cc1NC(=O)CCc1ccc(S(=O)(=O)N2CCOCC2)cc1 | . | - | - | - | -
COCCN1C=C2C(=O)C(C)(OC(=O)c3cccs3)C(=O)C=C2C=C1CCCC(=O)OC (stereo not given) | - | 14 | - | - | -

From PubChem
